Hep lipid drop = inhibitors of hepatocyte lipid droplet formation, primary screen, imaging, high-throughput imaging, BODIPY stain | AID 1656, 2009 | AML12 mouse hepatocytes, oleate lipid droplets | inhibition, % at 6.5 µM | actives 0.4% (n = 240,000);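 active means lipid droplet intensity inhibited by at least 50%, with more than 500 cells counted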
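Assay system: AML12 mouse liver cells | Compound dosing: One dose, 6.5 µM compound | Read-out basis: Droplet intensity reduction, % inhibition | Measured by: Fluorescence imaging, 20x objective, two fields per well | Schedule: Overnight treatment with compound plus oleate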
T cruzi inh = inhibitors of intracellular T. cruzi growth, primary screen, luminescence, NIH3T3 host cells; inhibition, % (no concentration beside the values); T. cruzi beta-gal in NIH3T3, 90 h; AID 1885, 2009; actives 1.4% (n = 300,000);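 active means mean inhibition across valid replicates above about 55%, limit read from the data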;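 further: signal also drops with host cell toxicity which is not excluded here; 0% = plate median of DMSO wells and 100% = zero luminescence signal; higher percent means less beta-gal luminescence so fewer parasites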
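Incubation – ≥90 h infection period, 3 h prior cell attachment · System – NIH/3T3 fibroblasts plus reporter T. cruzi · Doses – compound pinned at 50 nL/well, DMSO · Read-out basis – percent inhibition of parasite-derived β-gal signal · Signal – luminescent β-galactosidase signal after 60 min lysis · Also added – 5000 T. cruzi trypomastigotes/well · Medium – Low-serum DMEM with 2% FBS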
MPTP inh = mitochondrial permeability transition pore inhibitors, primary screen, biochemical, isolated mouse mitochondria, absorbance; Ca2+ swelling absorbance, 30 min; inhibition, % at 10 µM; actives 1.4% (n = 360,000); AID 602449, 2012;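 active means inhibition of 50% or more, scaled per plate between neutral and stimulator controls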;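 further: 0% = DMSO wells given calcium and 100% = 1 mM EGTA wells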
Redox H2O2 prof = compounds producing H2O2 with reducing agent – biochemical, NIH compound library profiling, artefact control for MLSCN library redox annotation, primary screen; DTT-dependent redox cycling H2O2, phenol red/HRP absorbance; 100% = 100 µM peroxide control, 0% = buffer; activation, % at 10 µM; actives 0.03% (n = 200,000);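 active means activation of at least 50% relative to the plate's high and low controls in the primary single-dose screen; inactive means activation below 50%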;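 further: compound incubated with DTT at 0.8 mM final as the reducing agent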
Lmaj promast = Leishmania major promastigote growth inhibition, primary screen; actives 9% (n = 200,000); Leishmania major promastigotes, resazurin fluorescence viability; AID 1063, 2008; inhibition, % at 10 µM; in the data active means inhibition above about 50%;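 further: promastigotes grown with compound for 44 hours at 28 °C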
The depositor's hits bear a star; x = no result shown. The sample as a whole holds a higher share of hits than the screen did.

SMILES	Hep lipid drop	T cruzi inh	MPTP inh	Redox H2O2 prof	Lmaj promast
CN1CCc2c(sc(NC(=O)c3cc4cc([N+](=O)[O-])ccc4s3)c2C(N)=O)C1	-14.2	68.7*	x	0.2	100.5*
CC1CCN(CCCCOc2ccc(Cl)cc2)CC1	x	-13.3	-0.8	x	x
COc1cc(NS(=O)(=O)c2ccc(OC)c(C)c2C)c(OC)cc1Cl	-0.7	-19.6	-1.2	0.2	99.7*
CCOC(=O)c1c(NC(=O)C2=C(C)NC(=S)NC2c2ccc(F)cc2)sc(C)c1C (stereo unspecified)	-13.8	-5.6	-1.9	-0.3	82.0*
COc1cc2[nH]c(=O)c(C(=O)NCCCN3CCCCC3)c(O)c2cc1OC	0.1	13.9	-2.3	2.0	93.7*
COC(=O)c1sccc1NC(=S)N1CCN(c2cc(C)ccc2C)CC1	x	15.3	3.0	-0.1	81.8*
Cc1cccc2c(N)c3c(nc12)CCCC3 (tested in a mixture with another compound)	-23.2	x	-1.0	-0.3	66.6*
O=C(Nc1ccc2nc(C3CC3)n(Cc3ccc(F)cc3)c(=O)c2c1)c1ccco1	x	11.8	-2.9	-0.8	24.1
CCC(C)Sc1ccc(-c2nc3ccc(C)cn3c2NC2CCCCC2)cc1 (stereo unspecified)	x	71.9*	x	x	x
CCCCCCCc1c(O)nc(SCC(=O)O)[nH]c1=O	2.5	-9.3	1.1	x	x
CC(C)Cn1c(N)c(C(=O)COC(=O)c2cc(S(=O)(=O)N3CCOCC3)ccc2Br)c(=O)n(C)c1=O	x	x	0.7	x	x
COc1ccc(C)cc1NS(=O)(=O)c1ccccc1	x	x	0.1	x	x
CCCCNC(=O)N1CCCN(c2ccc(C#N)cn2)CC1	-5.0	-23.3	-0.5	x	x
Cc1cc(C)cc(N2CCCn3c2nc2c3c(=O)[nH]c(=O)n2C)c1	x	-5.0	-0.8	x	x
Cc1nn(C)c(C(=O)Nc2ccc(S(=O)(=O)NC34CC5CC(CC(C5)C3)C4)cc2)c1Br	-7.1	59.2*	3.8	0.2	42.6
CCN(C(=O)Cn1cnc2c1c(=O)n(C)c(=O)n2C)C1CCS(=O)(=O)C1 (stereo unspecified)	x	x	-0.5	x	x
COc1ccc(N2C(=O)C3NN=C(C(=O)OCc4ccccc4)C3C2=O)cc1 (stereo unspecified)	-1.6	-15.3	-0.1	4.4	-6.4
Cc1ccc(/C=N/NC(=O)c2cccc(S(=O)(=O)N3CCOCC3)c2)o1	-10.0	1.8	-0.8	-1.7	-1.1
CCOC(=O)c1c(C)[nH]c(C)c1C(=O)COC(=O)/C=C/c1cccc(C(F)(F)F)c1	-44.4	1.5	1.8	0.0	59.4*
CC1(C)Cc2c(C#N)c(N3CCN(C(=O)c4ccccc4Cl)CC3)nc(-c3ccco3)c2CS1	x	19.6	-0.7	-8.6	-4.0
Cc1ccnc(NS(=O)(=O)c2ccc(NC(=O)c3cc(=O)c4ccccc4o3)cc2)n1	25.2	-12.3	0.0	x	x
CC(=O)Nc1ccc2nc(C3CC3)n(Cc3ccc(Cl)cc3)c(=O)c2c1	2.1	27.1	0.4	-0.6	83.8*
CCSc1nc(C)cc(C)c1S(=O)(=O)c1ccccc1C	-56.5	25.2	-0.1	2.0	88.1*
O=C(CSc1ncc(C(F)(F)F)cc1Cl)N1CCN(S(=O)(=O)c2ccc(Cl)cc2)CC1	-1.3	39.7	3.1	0.1	90.4*
C/C(=N\Nc1nc(-c2ccccn2)nc2ccccc12)c1ccc(F)cc1	6.9	33.6	-0.4	x	x
SMILES	Hep lipid drop	T cruzi inh	MPTP inh	Redox H2O2 prof	Lmaj promast
O=C(Cn1c(=O)oc2cc(S(=O)(=O)N3CCCC3)ccc21)Nc1cccc(C(F)(F)F)c1	x	-9.0	47.7	1.8	99.9*
CN(C(=O)c1ccco1)c1nc(-c2ccc(F)cc2)cs1	5.5	-7.0	4.5	x	x
C/C(=N\NC(=O)c1ccoc1C)c1cccc2ccccc12	-5.4	-11.6	0.1	x	x
CCN(c1ccc2c(c1)OCO2)S(=O)(=O)c1cc(Br)cc2c1N(C(C)=O)CC2	x	63.5*	2.3	-7.0	33.0
Cc1noc(C)c1S(=O)(=O)N1CCC(C(=O)Nc2ccc(OC(F)(F)F)cc2)CC1	-9.1	11.2	3.7	0.2	99.6*
CN(c1ccccc1)S(=O)(=O)c1cccc(NC(=O)CSc2nncn2C)c1	-5.3	-7.1	0.5	0.1	57.1*
Cc1ccc([N+](=O)[O-])cc1NCC(=O)NN	2.9	2.3	-1.2	-2.5	-6.4
O=C(NC1CCCCC1)c1cc(-c2cccc(Cl)c2)on1	-1.6	4.5	2.0	x	x
Cc1ccc2nc(-c3ccccn3)c(Nc3ccccc3C)n2c1	-2.2	61.7*	1.3	-0.7	100.5*
CCCCC(=O)NC(c1ccc(N(C)C)cc1)c1ccc2cccnc2c1O (stereo unspecified)	-49.8	56.6*	-0.5	x	x
COc1ccc(OC)c(C2=NS(=O)(=O)N(C)C(C(=O)NCc3ccco3)=C2)c1	8.0	2.8	-1.6	x	x
COc1ccc(-c2cn3c(C)c(C(=O)Nc4ccncc4)sc3n2)cc1	x	42.1	1.2	-0.9	100.0*
CC(C)(C)c1ccc2c(c1)OC(C(=O)N/N=C/c1ccc([N+](=O)[O-])o1)CO2 (stereo unspecified)	x	59.8*	38.3	x	x
COCCSc1nc2sc3c(c2c(=O)n1-c1ccccc1)CCN(C)C3	-18.8	51.8	-2.6	1.6	100.1*
O=C(COC(=O)c1cc(C(F)(F)F)cc(C(F)(F)F)c1)NCc1ccc(Cl)cc1	-0.9	-3.9	0.6	-0.4	50.3*
Clc1ccccc1Cn1nnc2ccccc21	-23.8	-10.0	0.7	x	x
O=C(Nc1nccs1)c1cc(-c2ccco2)nc2ccccc12	8.1	-11.2	0.2	0.3	6.2
CC(C)N1CCc2c(sc(NC(=O)c3cc4cc([N+](=O)[O-])ccc4s3)c2C(N)=O)C1	26.1	-0.9	0.9	-0.4	100.4*
c1ccc(-c2cc3c(ccc4nonc43)nn2)cc1	x	-1.2	-2.4	2.8	2.2
Cn1c(SCC(=O)Nc2ccc3[nH]c(=O)[nH]c3c2)nnc1-c1ccc(F)cc1	-19.6	-6.9	2.0	x	x
O=C(c1ccc(Cl)c([N+](=O)[O-])c1)N1CCN(Cc2ccc3c(c2)OCO3)CC1	9.4	5.1	-0.1	-0.3	82.1*
CCc1ccc2[nH]c(=O)c(CN(CCCN3CCOCC3)C(=O)Nc3cccc(Cl)c3)cc2c1	x	35.9	-1.7	-0.1	83.5*
Cc1cc(-n2cccn2)ccc1CN1CCN(CC(C)C)C(CCO)C1 (stereo unspecified)	-10.4	18.2	2.3	x	x
COc1ccc(C[C@H]2CN3C(=NC[C@@H]3C(C)C)N2C[C@H](C)NC(=O)c2ccc(C)c(Br)c2)cc1	4.4	30.5	-0.1	-1.0	67.7*
Cc1[nH]n(-c2ccc([N+](=O)[O-])cc2)c(=O)c1C=NCCN1CCN(C(=O)c2ccc(F)cc2)CC1	x	5.7	0.1	-0.1	-7.1

Compound activity (PubChem BioAssay)
